ChEMBL document CHEMBL1134685, “Antitumor Agents. 211. Fluorinated 2-phenyl-4-quinolone derivatives as antimitotic antitumor agents” (J Med Chem, 2001)

How the values were obtained:
K562 = test: Inhibition of in vitro tumor cell growth of K-562, leukemia cell line; type: functional; conditions: Homo sapiens
RXF 393 = test: Inhibition of in vitro tumor cell growth of RXF-393, renal cancer cell line; type: functional; conditions: Homo sapiens
[1] = Inhibition of in vitro tumor cell growth of […], melanoma; type: functional; conditions: Homo sapiens
SF-268 = test: Inhibition of in vitro tumor cell growth of SF-268, CNS tumor cell line; type: functional; conditions: Homo sapiens
HCT-116 = test: Inhibition of in vitro tumor cell growth of HCT116, colon cancer cell line; type: functional; conditions: Homo sapiens
NCI-H226 = test: Inhibition of tumor cell growth of NCI-H226, non-small-cell lung cell line; type: functional; conditions: Homo sapiens
Tubulin alpha chain [2] = target: T1, Tubulin alpha chain (Sus scrofa, UniProt P02550); test: (§1) Inhibition of tubulin polymerization. (ITP)
Procedure, shortened: (§2)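 Tubulin polymerization inhibition, with reaction mixtures containing 10 μM tubulin. Result given as IC50.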

SF-295 = test: Inhibition of in vitro tumor cell growth of SF-295, CNS tumor cell line; type: functional; conditions: Homo sapiens
OVCAR-3 = test: Inhibition of in vitro tumor cell growth of OVCAR-3,ovarian cancer cell line; type: functional; conditions: Homo sapiens
[3] = target: Tubulin alpha chain (Sus scrofa) (UniProt P02550); test: as §1; procedure, shortened: as §2
Tubulin alpha chain [4] = target: T1, Tubulin alpha chain; test: Inhibition of tubulin polymerization (ITP); procedure, shortened: as §2

T1 sequence (P02550 whole entry, looked up): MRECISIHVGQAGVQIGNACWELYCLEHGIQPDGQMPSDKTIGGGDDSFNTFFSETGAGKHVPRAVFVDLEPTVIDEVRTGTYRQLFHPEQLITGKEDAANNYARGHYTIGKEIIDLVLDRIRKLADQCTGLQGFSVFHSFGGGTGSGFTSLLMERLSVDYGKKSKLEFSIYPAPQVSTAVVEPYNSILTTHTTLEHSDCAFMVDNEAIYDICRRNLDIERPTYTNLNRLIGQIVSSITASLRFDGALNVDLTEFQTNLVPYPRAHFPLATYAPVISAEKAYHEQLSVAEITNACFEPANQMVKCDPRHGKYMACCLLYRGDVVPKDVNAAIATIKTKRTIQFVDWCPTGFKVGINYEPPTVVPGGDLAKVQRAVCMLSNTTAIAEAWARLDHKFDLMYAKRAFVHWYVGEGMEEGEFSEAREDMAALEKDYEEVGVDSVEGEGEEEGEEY
Sequence of Tubulin alpha chain (Sus scrofa) (P02550 whole entry, looked up): as above

GI50 (K562)	GI50 (HCT-116)	GI50 (NCI-H226)	IC50 (Tubulin alpha chain [2])	GI50 (OVCAR-3)	IC50 [3]	IC50 (Tubulin alpha chain [4])	Compound	GI50 (RXF 393)	GI50 [1]	GI50 (SF-268)	GI50 (SF-295)
38 µM	72.4 µM	> 100 µM	> 40 µM	–	–	–	CCOC(=O)COc1cc(-c2ccccc2F)nc2cc3c(cc12)OCO3	> 100 µM	72.4 µM	> 100 µM	> 100 µM
–	–	–	> 40 µM	–	–	–	Cn1c(-c2ccccc2)cc(=O)c2ccccc21	–	–	–	–
–	> 100 µM	–	> 40 µM	–	–	–	CCOC(=O)CCCOc1cc(-c2ccccc2F)nc2cc3c(cc12)OCO3	–	57.5 µM	> 100 µM	–
56.2 µM	5.5 µM	16.6 µM	–	21.4 µM	–	–	Fc1ccccc1-c1cc(S)c2cc3c(cc2n1)OCO3	29.5 µM	4.07 µM	20 µM	11.7 µM
0.0324 µM	–	–	–	–	0.46 µM	–	O=c1cc(-c2ccccc2F)[nH]c2ccc(N3CCCC3)cc12	< 0.01 µM	< 0.01 µM	0.0389 µM	–
–	–	–	–	–	–	7.3 µM	Oc1cc(-c2ccccc2)nc2ccccc12	–	–	–	–
> 100 µM	> 100 µM	> 100 µM	> 20 µM	> 100 µM	–	–	O=C(O)COc1cc(-c2ccccc2F)nc2cc3c(cc12)OCO3	> 100 µM	> 100 µM	> 100 µM	> 100 µM
–	–	–	12 µM	–	–	–	O=C(O)CCCOc1cc(-c2ccccc2F)nc2cc3c(cc12)OCO3	–	–	–	–
–	–	–	–	–	–	0.68 µM	O=c1cc(-c2ccccc2F)[nH]c2cc3c(cc12)OCO3	–	0.0209 µM	–	–
–	–	–	5 µM	–	–	–	O=c1[nH]c(/C=C/c2ccccc2)nc2ccccc12	–	–	–	–
